Usually IC50 stands for the concentration that inhibits the measured activity by half.

The values that follow come from ChEMBL document CHEMBL2069263, “Synthesis and characterization of quinoline-based thiosemicarbazones and correlation of cellular iron-binding efficacy to anti-tumor efficacy” (Bioorg Med Chem Lett, 2012).

Data set [1] deals with HCT-116. Briefly: Antiproliferative activity against human HCT116 cells expressing p53 assessed as cell survival at 1 nM after 9 days by clonogenic assay relative to control. The data set is classed as functional.
The subject of data set [2] is HCT-116. Briefly: Antiproliferative activity against human HCT116 cells expressing p53 assessed as cell survival at 0.5 nM after 9 days by clonogenic assay relative to control. The data set is classed as functional.
For data set [3], the system named is HCT-116. Briefly: Antiproliferative activity against human HCT116 cells expressing p53 after 72 hrs by MTT assay. The data set is classed as functional, cell-based. As to conditions: HCT-116, 72 h. In a few lines:
(§1)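 Cells (SK-N-MC neuroepithelioma, HCT116 colon cancer p53+/+ or p53−/−, normal human dermal fibroblasts) were exposed to compounds for 72 h and proliferation was measured by standard methods. IC50 is reported as mean ± SD of three experiments.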

For data set [4], the system named is SK-N-MC. Briefly: Iron chelation activity in human SK-N-MC cells assessed as cellular 59Fe released at 25 uM incubated for 3 hrs post 59Fe-transferrin-labeling by gamma scintillation counting. The data set is classed as functional. In a few lines: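 SK-N-MC cells were prelabeled with 59Fe-transferrin for 3 h at 37 °C and washed 4 times with ice-cold PBS. They were then reincubated for 3 h at 37 °C with or without chelator. Released 59Fe was counted by scintillation counting. Results are mean ± SD of three experiments.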

For data set [5], the system named is SK-N-MC. Put plainly: Antiproliferative activity against human SK-N-MC cells after 72 hrs by MTT assay. Format: functional, cell-based. In a few lines:
as §1
A general note: Tetrazolium dyes change colour on reduction, which living cells bring about.

A further data set concerns NHDF. Briefly: Antiproliferative activity against human NHDF cells after 72 hrs by MTT assay. Format: cell-based. In a few lines:
as §1

For data set [6], the system named is SK-N-MC. Put plainly: Iron chelation activity in human SK-N-MC cells assessed as inhibition of 59Fe uptake from transferrin complex at 25 uM after 3 hrs by gamma scintillation counting relative to control. The data set is classed as functional. The arrangement: scale not given: the % may be the effect or the level left. In a few lines:
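SK-N-MC cells were incubated with 59Fe-transferrin, with or without chelator, for 3 h at 37 °C and washed 4 times with ice-cold PBS. Internalized 59Fe was taken as the pronase-resistant fraction after pronase (1 mg/mL, 30 min, 4 °C) and counted by γ-scintillation. Uptake is expressed relative to control, mean ± SD of three experiments.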

Data set [7] relates to HCT-116. Briefly: Antiproliferative activity against p53-deficient human HCT116 cells after 72 hrs by MTT assay. Format: functional, cell-based. The conditions noted are these: HCT-116, 72 h. In a few lines: as §1
Data set [8] deals with HCT-116. Briefly: Antiproliferative activity against human HCT116 cells expressing p53 assessed as cell survival at 5 nM after 9 days by clonogenic assay relative to control. The data set is classed as functional.
The test system of data set [9] is HCT-116. Put plainly: Antiproliferative activity against p53-deficient human HCT116 cells assessed as cell survival at 50 uM after 9 days by clonogenic assay relative to control. Format: functional.
The test system of data set [10] is HCT-116. Briefly: Antiproliferative activity against p53-deficient human HCT116 cells assessed as cell survival at 40 uM after 9 days by clonogenic assay relative to control. The data set is classed as functional.
For data set [11], the system named is HCT-116. Put plainly: Antiproliferative activity against p53-deficient human HCT116 cells assessed as cell survival at 25 uM after 9 days by clonogenic assay relative to control. Format: functional.
Data set [12] has as its system HCT-116. Briefly: Antiproliferative activity against p53-deficient human HCT116 cells assessed as cell survival at 30 uM after 9 days by clonogenic assay relative to control. Format: functional.
Data set [13] concerns HCT-116. Put plainly: Antiproliferative activity against human HCT116 cells expressing p53 assessed as cell survival at 40 uM after 9 days by clonogenic assay relative to control. The data set is classed as functional.
The subject of data set [14] is HCT-116. Put plainly: Antiproliferative activity against human HCT116 cells expressing p53 assessed as cell survival at 20 uM after 9 days by clonogenic assay relative to control. Format: functional.
Data set [15] deals with HCT-116. Briefly: Antiproliferative activity against human HCT116 cells expressing p53 assessed as cell survival at 50 uM after 9 days by clonogenic assay relative to control. Format: functional.
For data set [16], the system named is HCT-116. Put plainly: Antiproliferative activity against human HCT116 cells expressing p53 assessed as cell survival at 30 uM after 9 days by clonogenic assay relative to control. The data set is classed as functional.
In data set [17] the test system is HCT-116. Briefly: Antiproliferative activity against p53-deficient human HCT116 cells assessed as cell survival at 20 uM after 9 days by clonogenic assay relative to control. Format: functional.
For data set [18], the system named is HCT-116. Briefly: Antiproliferative activity against human HCT116 cells expressing p53 assessed as cell survival at 25 uM after 9 days by clonogenic assay relative to control. Format: functional.
A short description of data set [19]: Therapeutic index, ratio of IC50 for human NHDF cells to IC50 for human SK-N-MC cells. Format: cell-based. The conditions noted are these: NHDF cells and SK-N-MC cells, read-out: Ratio IC50. In a few lines: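 Ratio of NHDF IC50 to SK-N-MC IC50. Both IC50s come from anti-proliferative assays after a 72 h incubation with the chelator. Each IC50 is the mean ± SD of three experiments.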

The structures appear in SMILES notation. The source made the active and inactive calls. The rule behind the calls is not given here.

For the compound `CN(C)C(=S)N/N=C(/c1ccccc1)c1ccccn1`, the “fold change (FC)” value was 0.1273 with HCT-116 [1] and 0.6762 in the data set with HCT-116 [2].
On to `CCNC(=S)N/N=C/c1ccc2cccc(O)c2n1`, for which the IC50 with HCT-116 [3] was 2.62 µM; in the data set with SK-N-MC [5], greater than 12.5 µM; in the data set on NHDF it was greater than 25 µM; in the data set with HCT-116 [7], 3.15 µM. Besides, the outcome in the data set on SK-N-MC [4] was inactive. The Activity in the data set with SK-N-MC [6] is listed as 49%.
In the case of `Oc1cccc2ccc(/C=N/NC(=S)Nc3ccccc3)nc12`, the IC50 in the data set with HCT-116 [3] is 25 µM; with SK-N-MC [5] it was greater than 12.5 µM; in the data set on HCT-116 [7] it was 20.9 µM. The outcome in the data set with SK-N-MC [4] was inactive. For the same compound, the Activity with SK-N-MC [6] is listed as 49%.
Consider `CN(C)C(=S)N/N=C/c1ccc2cccc(O)c2n1`, for which the IC50 was greater than 15 µM with HCT-116 [3], 9.69 µM with SK-N-MC [5], 15.8 µM with NHDF and 0.27 µM in the data set on HCT-116 [7]. Moreover, the Activity came to 33% in the data set with SK-N-MC [4] and 14% with SK-N-MC [6].
For `CCNC(=S)N/N=C/c1ccc2ccccc2n1`, the IC50 in the data set with HCT-116 [3] was 23.2 µM; in the data set with SK-N-MC [5], greater than 12.5 µM; with HCT-116 [7] it was 19.6 µM. Also, the Activity in the data set on SK-N-MC [6] came out at 49%.
As to `CN(C)C(=S)NN=C(c1ccccn1)c1ccccn1`, the half-maximal inhibitory concentration (IC50) in the data set on HCT-116 [3] was 0.002 µM; in the data set with SK-N-MC [5], 0.014 µM; in the data set with NHDF it was 15.4 µM; in the data set with HCT-116 [7], 0.005 µM. The “fold change (FC)” value in the data set with HCT-116 [8] is listed as 0.1922; in the data set with HCT-116 [1] it was 0.8541; in the data set with HCT-116 [2], 1.0629.
Regarding `CNC(=S)N/N=C/c1c(O)ccc2cccnc12`, the “fold change (FC)” value was 0 in the data set on HCT-116 [9]; 0.004 with HCT-116 [10]; 0.034 in the data set on HCT-116 [11]; 0.012 in the data set on HCT-116 [12]; 0.014 in the data set with HCT-116 [13]; 0.05 in the data set with HCT-116 [14]. The “fold change (FC)” value is given as 0 in the data set on HCT-116 [15], 0.039 in the data set with HCT-116 [16], 0.06 with HCT-116 [17] and 0.041 with HCT-116 [18]. For the same compound, the IC50 is greater than 25 µM in the data set on HCT-116 [3], 0.62 µM with SK-N-MC [5], greater than 25 µM in the data set with NHDF and 8.06 µM with HCT-116 [7]. Also, the figures for the Activity in the data set with SK-N-MC [4] and in the data set on SK-N-MC [6] were 33% and 45%, respectively.
`O=C(N/N=C/c1c(O)ccc2ccccc12)c1ccncc1`: in the data set on SK-N-MC [5], the IC50 turned out to be 1.3 µM.
For the compound `CCNC(=S)N/N=C/c1c(O)ccc2cccnc12`, the IC50 in the data set with HCT-116 [3] is greater than 25 µM; with SK-N-MC [5], 0.19 µM; in the data set with NHDF it was greater than 25 µM; with HCT-116 [7], greater than 25 µM. Besides, the results for the Activity with SK-N-MC [4] and in the data set with SK-N-MC [6] were 33% and 24%, respectively.
On to `CNC(=S)N/N=C/c1ccc2cccc(O)c2n1`, for which the IC50 with HCT-116 [3] was 1.71 µM; in the data set with SK-N-MC [5] it was greater than 12.5 µM; with NHDF, greater than 25 µM; in the data set on HCT-116 [7], 2.17 µM. Moreover, the result with SK-N-MC [4] was inactive. Further, the Activity in the data set with SK-N-MC [6] was determined as 49%.
Consider `CN(C)C(=S)N/N=C/c1c(O)ccc2cccnc12`, for which the IC50 in the data set on HCT-116 [3] was 20.8 µM; with SK-N-MC [5], 0.11 µM; with NHDF, 14.9 µM; with HCT-116 [7], greater than 25 µM. Moreover, the Activity with SK-N-MC [4] is recorded as 33%; in the data set with SK-N-MC [6], 18%. Moreover, in data set [19], the selectivity ratio came out at 131.
Consider `S=C(N/N=C/c1ccc2ccccc2n1)Nc1ccccc1`, for which the values for the IC50 in the data set with HCT-116 [3], with SK-N-MC [5] and with HCT-116 [7] were 22.3 µM, greater than 12.5 µM and 21.4 µM, respectively. In the data set on SK-N-MC [4], the outcome was inactive.
The compound `CC(=O)N(O)CCCCCNC(=O)CCC(=O)N(O)CCCCCNC(=O)CCC(=O)N(O)CCCCCN` [DEFEROXAMINE] displayed an IC50 with SK-N-MC [5] of 12.5 µM.
For the compound `CN(C)C(=S)N/N=C/c1ccc2ccccc2n1`, the IC50 in the data set on HCT-116 [3] is 4.86 µM; in the data set on SK-N-MC [5], 0.81 µM; in the data set with NHDF it was 11.7 µM; in the data set with HCT-116 [7], 0.37 µM. The selectivity ratio in data set [19] is 14. Moreover, in the data set with SK-N-MC [6], the Activity worked out at 49%.
`Oc1ccc2cccnc2c1/C=N/NC(=S)Nc1ccccc1`: the IC50 in the data set on HCT-116 [3] came to 16.3 µM; in the data set with SK-N-MC [5], 1.63 µM; in the data set with NHDF, 14.9 µM; in the data set with HCT-116 [7], 18.6 µM. In the data set on SK-N-MC [6], the Activity amounted to 49%.
Take `CNC(=S)N/N=C/c1ccc2ccccc2n1`: the IC50 was greater than 25 µM in the data set on HCT-116 [3], greater than 12.5 µM in the data set on SK-N-MC [5] and greater than 25 µM with HCT-116 [7]. The Activity in the data set with SK-N-MC [6] was 49%.
